This note sets out measurements from ChEMBL document CHEMBL1144505, “Synthesis, analytical behaviour and biological evaluation of new 4-substituted pyrrolo[1,2-a]quinoxalines as antileishmanial agents” (Bioorg Med Chem, 2007).

Data set [1] is described as follows: Partition coefficient, log D at pH 7.4. The settings on record: octanol/water.
Data set [2] deals with PBMC. The experiment in a line: Cytotoxicity against human PBMC by MTT assay after 3 to 4 days. It counts as cell-based. The procedure, abridged: (§1)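 Freshly isolated PBMC from healthy volunteers were prepared on a Ficoll gradient and cultured in medium alone or stimulated with PHA (5 µg/ml). Compounds were added, and after 3–4 days cells were harvested, washed and counted by trypan blue exclusion; in some experiments MTT was used instead. IC50 was obtained by linear regression, and the maximum tolerated concentration was also assessed.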

Data set [3] can be described thus: Selectivity index, ratio of IC50 for phytohemagglutininin-activated-PBMC to IC50 for Leishmania amazonensis MHOM/BR/1987/BA promastigotes. In kind it is functional. The procedure, abridged: (§2)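 Selectivity index is the IC50 on PHA-activated PBMC divided by the IC50 against the L. amazonensis or L. infantum promastigotes.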
The test system of another data set is Leishmania amazonensis. Kind of data set: Antileishmanial activity against Leishmania amazonensis MHOM/BR/1987/BA promastigotes by MTT assay after 1 to 2 days. It counts as functional, organism-based. The procedure, abridged:
(§3)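 Promastigotes harvested at stationary growth phase (10⁶/ml), washed and incubated with compounds in culture medium. Viability was read by MTT reduction to formazan, with detergent lysis and absorbance at 570 nm; in some experiments parasites were instead counted under microscope. […] Values are means of three independent experiments.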

Data set [4] can be described thus: Selectivity index, ratio of IC50 for phytohemagglutininin-activated-PBMC to IC50 for Leishmania infantum clone MCAN/GR/82/LEM497 promastigotes. It counts as functional. Summed up: as §2
For a further data set, the system named is Leishmania infantum. The experiment in a line: Antileishmanial activity against Leishmania infantum clone MCAN/GR/82/LEM497 promastigotes by MTT assay after 1 to 2 days. In kind it is functional, organism-based. Summed up: as §3
(In general: Tetrazolium assays rely on reduction of a dye to a coloured formazan, in cell work by metabolically active cells.)

Data set [5] concerns PBMC. The experiment in a line: Cytotoxicity against human phytohemagglutininin-activated-PBMC by MTT assay after 3 to 4 days. In kind it is cell-based. The procedure, abridged: as §1

Structures are written as SMILES. pIC50: −log10 of the molar value.

In general, logD refers to lipophilicity at a set pH, counting ionised and neutral species. Lower therefore signals lower lipophilicity. The term pIC50 denotes the negative decadic logarithm of the IC50, by convention in mol/L. Regarding `CCCCC#Cc1nc2ccccc2n2cccc12`, the logD in data set [1] came out at 4.36. Moreover, the pIC50 in the data set on PBMC [2] was 4.30; in the data set on Leishmania amazonensis it was 4.74; in the data set on Leishmania infantum it was 4.60; in the data set on PBMC [5], 4.60. Besides, the “Ratio IC50” value is reported as 1.4 in data set [3] and 1 in data set [4].
`CCCc1nc2cc(OC)ccc2n2cccc12` showed a logD in data set [1] of 3.4. The pIC50 was less than 4.00 with PBMC [2], less than 4.30 with Leishmania amazonensis, less than 4.30 in the data set with Leishmania infantum and 4.05 in the data set with PBMC [5].
For the compound `CCCCCc1nc2cc(OC)ccc2n2cccc12`, the logD in data set [1] was determined as 4.38. Also, the pIC50 is 4.18 in the data set on PBMC [2], less than 4.30 with Leishmania amazonensis, less than 4.30 in the data set on Leishmania infantum and 4.35 in the data set with PBMC [5]. Moreover, the “Ratio IC50” value in data set [3] and in data set [4] was less than 1 each time.
In the case of `CCC/C=C/c1nc2ccccc2n2cccc12`, in data set [1], the logD amounted to 4.44. Moreover, the pIC50 was 4.15 with PBMC [2], 5.30 in the data set on Leishmania amazonensis, 5.15 in the data set on Leishmania infantum and 4.28 in the data set with PBMC [5]. For the same compound, the results for the “Ratio IC50” value in data set [3] and in data set [4] were 10.4 and 7.4, respectively.
In turn, `COc1ccc(CCc2nc3ccccc3n3cccc23)cc1OC` had a logD in data set [1] of 2.97. Moreover, the pIC50 in the data set on PBMC [2] is less than 4.00; in the data set with Leishmania amazonensis, 4.52; with Leishmania infantum, less than 4.30; in the data set with PBMC [5] it was less than 4.00. In addition, in data set [3], the “Ratio IC50” value was greater than 3.3.
Turning to `COc1ccc2c(c1)nc(/C=C/c1ccccc1)c1cccn12`, the pIC50 in the data set on PBMC [2] was less than 4.00; in the data set with Leishmania amazonensis it was 4.44; with Leishmania infantum it was 5.30; in the data set with PBMC [5], less than 4.00.
Compound `CCCc1nc2ccccc2n2cccc12` gave a logD in data set [1] of 3.35. The pIC50 in the data set with PBMC [2] was less than 4.00; with Leishmania amazonensis, less than 4.30; with Leishmania infantum, less than 4.30; in the data set on PBMC [5], 4.00.
`C1=C(c2nc3ccccc3n3cccc23)CCCC1` returned a pH-dependent lipophilicity (logD) in data set [1] of 4.12. Moreover, the pIC50 in the data set on PBMC [2] was less than 4.00; with Leishmania amazonensis it was less than 4.30; with Leishmania infantum, less than 4.30; in the data set with PBMC [5], less than 4.00.
In data set [1], `C/C=C\c1nc2ccccc2n2cccc12` gave a logD of 3.3. Also, the pIC50 in the data set on PBMC [2] was 5.10; in the data set with Leishmania amazonensis, 5.40; in the data set on Leishmania infantum, 6.10; with PBMC [5] it was 5.22. Also, the “Ratio IC50” value in data set [3] was 1.5; in data set [4], 7.5.
In data set [1], `C(=C\c1nc2ccccc2n2cccc12)/c1ccccc1` displayed a logD of 4.84. Moreover, the pIC50 with PBMC [2] is less than 4.00; with Leishmania amazonensis, 4.46; in the data set with Leishmania infantum, less than 4.30; in the data set with PBMC [5], less than 4.00. Besides, the “Ratio IC50” value in data set [3] was greater than 2.9.
The compound `C/C=C/c1nc2cc(OC)ccc2n2cccc12` displayed a logD in data set [1] of 3.47. Also, the pIC50 is 5.30 in the data set with PBMC [2], 5.15 in the data set with Leishmania amazonensis, 5.70 in the data set with Leishmania infantum and 5.30 with PBMC [5]. Further, the “Ratio IC50” value in data set [3] stood at 0.7; in data set [4], 2.5.
The compound `C/C=C/c1nc2ccc(OC)cc2n2cccc12` displayed a pH-dependent lipophilicity (logD) in data set [1] of 3.48. The pIC50 with PBMC [2] is 5.15; in the data set on Leishmania amazonensis it was 6.00; with Leishmania infantum, 6.30; in the data set with PBMC [5], 5.30. In addition, the figures for the “Ratio IC50” value in data set [3] and in data set [4] were 5 and 10, respectively.
On to `CCCCCc1nc2ccccc2n2cccc12`, for which, in data set [1], the logD came out at 4.04. For the same compound, the pIC50 was less than 4.00 in the data set on PBMC [2], less than 4.30 in the data set with Leishmania amazonensis, less than 4.30 with Leishmania infantum and 4.52 in the data set on PBMC [5]. Moreover, the “Ratio IC50” value in data set [3] and in data set [4] was less than 1 in each case.
`CCC/C=C/c1nc2cc(OC)ccc2n2cccc12` yielded a logD in data set [1] of 4.52. The pIC50 is 4.22 in the data set with PBMC [2], 5.22 in the data set on Leishmania amazonensis, 6.00 with Leishmania infantum and 4.40 in the data set with PBMC [5]. In addition, the “Ratio IC50” value amounted to 6.7 in data set [3] and 40 in data set [4].
For `C=Cc1nc2ccccc2n2cccc12`, the logD in data set [1] was 3.08. Besides, the pIC50 is 5.52 in the data set on PBMC [2], 5.52 with Leishmania amazonensis, 6.30 in the data set with Leishmania infantum and 6.00 with PBMC [5]. Also, the “Ratio IC50” value in data set [3] is listed as 0.3; in data set [4], 2.
Take `C/C=C/c1nc2ccccc2n2cccc12`: the logD in data set [1] came to 3.44. For the same compound, the pIC50 was 5.22 in the data set with PBMC [2], 6.30 in the data set on Leishmania amazonensis, 6.15 in the data set with Leishmania infantum and 5.30 with PBMC [5]. Also, the “Ratio IC50” value was 10 in data set [3] and 7.1 in data set [4].
In turn, `c1ccc(-c2nc3ccccc3n3cccc23)cc1` yielded a logD in data set [1] of 3.6. The pIC50 with PBMC [2] was less than 4.00; with Leishmania amazonensis, less than 4.30; with Leishmania infantum it was less than 4.30; in the data set with PBMC [5] it was less than 4.00.
`c1ccc2c(c1)nc(CCc1ccc3c(c1)OCO3)c1cccn12`: in data set [1], the logD came to 3.84. Also, the pIC50 with PBMC [2] was less than 4.00; in the data set with Leishmania amazonensis it was 5.15; with Leishmania infantum it was less than 4.30; in the data set on PBMC [5] it was 4.19. Also, in data set [3], the “Ratio IC50” value worked out at 9.3.
In turn, `CCCCC#Cc1nc2cc(OC)ccc2n2cccc12` yielded a logD in data set [1] of 4.35. Moreover, the negative logarithm of the IC50 (pIC50) with PBMC [2] was 5.22; in the data set on Leishmania amazonensis, 5.52; in the data set with Leishmania infantum it was 5.15; in the data set on PBMC [5], 5.30. Besides, the “Ratio IC50” value came out at 1.7 in data set [3] and 0.7 in data set [4].
For `CCC/C=C/c1nc2ccc(OC)cc2n2cccc12`, the logD in data set [1] was determined as 4.3. Also, the pIC50 with PBMC [2] is 4.26; in the data set on Leishmania amazonensis it was 5.40; with Leishmania infantum, 5.60; in the data set with PBMC [5], 4.52. The “Ratio IC50” value in data set [3] amounted to 7.5; in data set [4], 12.
In turn, `C[C@H]1O[C@H]1c1nc2ccccc2n2cccc12` (relative stereo) displayed a logD in data set [1] of 2.55. Besides, the pIC50 is less than 4.00 with PBMC [2], less than 4.30 in the data set on Leishmania amazonensis, less than 4.30 in the data set on Leishmania infantum and less than 4.00 in the data set on PBMC [5].
As to `C[C@@H]1O[C@H]1c1nc2ccccc2n2cccc12` (relative stereo), the logD in data set [1] amounted to 2.61. For the same compound, the pIC50 was less than 4.00 with PBMC [2], less than 4.30 in the data set with Leishmania amazonensis, less than 4.30 in the data set with Leishmania infantum and less than 4.00 with PBMC [5].
For the compound `C[C@@H]1[C@H](O)[C@@H](C)/C=C/C=C/C=C/C=C/C=C/C=C/C=C/[C@H](O[C@@H]2O[C@H](C)[C@@H](O)[C@H](N)[C@@H]2O)C[C@@H]2O[C@](O)(C[C@@H](O)C[C@@H](O)[C@H](O)CC[C@@H](O)C[C@@H](O)CC(=O)O[C@H]1C)C[C@H](O)[C@H]2C(=O)O` [AMPHOTERICIN B], the pIC50 with PBMC [2] is less than 4.00; in the data set with Leishmania amazonensis, 6.00; in the data set on Leishmania infantum, 6.05; in the data set on PBMC [5] it was 4.02. Further, the “Ratio IC50” value in data set [3] is reported as 96; in data set [4], 106.6.
`C/C=C/c1ccc2ccccc2n1` [CHIMANINE B]: the logD in data set [1] is 2.23. Moreover, the pIC50 in the data set with PBMC [2] is 4.37; in the data set on Leishmania amazonensis, 5.30; in the data set on Leishmania infantum, 5.15; in the data set on PBMC [5] it was 4.38. Further, the “Ratio IC50” value in data set [3] stood at 8.4; in data set [4] it was 6.
